ChEMBL document CHEMBL1629488, “Synthesis and biological evaluation of 2-(3',4',5'-trimethoxybenzoyl)-3-aryl/arylaminobenzo[b]thiophene derivatives as a novel class of antiproliferative agents” (Eur J Med Chem, 2010)
The source made the active and inactive calls. The rule behind the calls is not given here.

How the values were obtained:
HeLa [1] = test: Induction of apoptosis in human HeLa cells assessed as loss of mitochondrial membrane potential after 24 to 48 hrs using Rho123 staining by flow cytometry; format: functional, cell-based
Procedure, shortened: (§1)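 After 24 or 48 h exposure, HeLa cells were pelleted, resuspended in HBSS with 0.1 μM rhodamine 123, held 20 min at 37 °C, spun and resuspended in HBSS; fluorescence read by flow cytometry. Mean ± S.E.M. of 3 independent experiments.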

HeLa [2] = test: Upregulation of cyclin B1 protein expression in human HeLa cells after 24 to 48 hrs by Western blot analysis; format: functional, cell-based
Procedure, shortened: (§2)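 Treated cells washed twice in ice-cold PBS, lysed 30 min on ice, lysate cleared at 15000×g, 4 °C, 10 min; protein by BCA. 20 μg per lane on SDS-PAGE (7.5–15%), PVDF transfer, overnight block at 4 °C; primary antibodies 2 h at room temperature, peroxidase secondaries 60 min, ECL detection; β-actin loading control.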

Jurkat [3] = test: Cell cycle arrest in human Jurkat cells assessed as accumulation at G2/M phase after 24 hrs using propidium iodide staining by flow cytometry; format: functional, cell-based
Procedure, shortened: (§3)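 Exponentially growing cells (5 × 10^5) exposed to graded compound levels, 0.312 to 5 μM, for 24 or 48 h; collected, fixed in ice-cold 70% ethanol, treated with lysis buffer containing RNase A and 0.1% Triton X-100, stained with propidium iodide; DNA content read by flow cytometry. Mean ± SEM of two independent experiments.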

Jurkat [4] = test: Antiproliferative activity against human Jurkat cells after 72 hrs by MTT assay; format: functional, cell-based
HeLa [5] = test: Induction of apoptosis in human HeLa cells assessed as caspase-3-mediated cleavage of PARP after 48 hrs by Western blot analysis; format: functional, cell-based; procedure, shortened: as §2
HL-60 = test: Antiproliferative activity against human HL60 cells after 72 hrs by MTT assay; format: functional, cell-based; conditions: HL-60, 72 h
HeLa [6] = test: Induction of apoptosis in human HeLa cells assessed as late apoptotic cells at 2.5 uM after 24 hrs using FITC-conjugated annexin V and propidium iodide staining by flow cytometry assay (RVb = 1.9 %); format: functional
HeLa [7] = test: Upregulation of p53 protein expression in human HeLa cells at up to 2.5 uM after 24 to 48 hrs by Western blot analysis; format: functional, cell-based; procedure, shortened: as §2
HeLa [8] = test: Cell cycle arrest in human HeLa cells assessed as hypodiploid peak at sub-G1 phase at 0.312 to 5 uM uM after 48 hrs using propidium iodide staining by flow cytometry; format: functional, cell-based; procedure, shortened: as §3
HeLa [9] = test: Induction of apoptosis in human HeLa cells assessed as necrotic cells at 5 uM after 24 hrs using FITC-conjugated annexin V and propidium iodide staining by flow cytometry assay (RVb = 1.9 %); format: functional
HeLa [10] = test: Induction of apoptosis in human HeLa cells assessed as late apoptotic cells at 5 uM after 24 hrs using FITC-conjugated annexin V and propidium iodide staining by flow cytometry assay (RVb = 1.9 %); format: functional
HeLa [11] = test: Induction of apoptosis in human HeLa cells assessed as viable cells at 1.25 uM after 24 hrs using FITC-conjugated annexin V and propidium iodide staining by flow cytometry assay (RVb = 94.7 %); format: functional; conditions: read-out: Activity
HeLa [12] = test: Cell cycle arrest in human HeLa cells assessed as accumulation at G2/M phase at 0.625 uM after 24 hrs using propidium iodide staining by flow cytometry relative to control; format: functional; procedure, shortened: as §3
K562 = test: Antiproliferative activity against human K562 cells after 72 hrs by MTT assay; format: functional, cell-based; conditions: K562, 72 h
HeLa [13] = test: Induction of apoptosis in human HeLa cells assessed as late apoptotic cells at 1.25 uM after 24 hrs using FITC-conjugated annexin V and propidium iodide staining by flow cytometry assay (RVb = 1.9 %); format: functional
Jurkat [14] = test: Cell cycle arrest in human Jurkat cells assessed as hypodiploid peak at sub-G1 phase at 0.312 to 5 uM uM after 48 hrs using propidium iodide staining by flow cytometry; format: functional, cell-based; procedure, shortened: as §3
HeLa [15] = test: Induction of apoptosis in human HeLa cells assessed as caspase-3-mediated cleavage of PARP after 24 to 48 hrs; format: functional, cell-based; procedure, shortened: as §2
HeLa [16] = test: Cell cycle arrest in human HeLa cells assessed as reduction of cells at G1 phase at 1.25 uM after 24 hrs using propidium iodide staining by flow cytometry; format: functional, cell-based; procedure, shortened: as §3
HeLa [17] = test: Cell cycle arrest in human HeLa cells assessed as reduction of cells at S phase at 1.25 uM after 24 hrs using propidium iodide staining by flow cytometry; format: functional, cell-based; procedure, shortened: as §3
HeLa [18] = test: Induction of apoptosis in human HeLa cells assessed as necrotic cells at 1.25 uM after 24 hrs using FITC-conjugated annexin V and propidium iodide staining by flow cytometry assay (RVb = 1.9 %); format: functional
HeLa [19] = test: Induction of apoptosis in human HeLa cells assessed as viable cells at 0.62 uM after 24 hrs using FITC-conjugated annexin V and propidium iodide staining by flow cytometry assay (RVb = 94.7 %); format: functional; conditions: read-out: Activity
HeLa [20] = test: Induction of apoptosis in human HeLa cells assessed as early apoptotic cells at 5 uM after 24 hrs using FITC-conjugated annexin V and propidium iodide staining by flow cytometry assay (RVb = 1.5 %); format: functional
[21] = Inhibition of tubulin polymerization after 20 mins by turbidimetry
HeLa [22] = test: Antiproliferative activity against human HeLa cells assessed as cell viability after 72 hrs by MTT assay; format: functional, cell-based
Procedure, shortened: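 A549 and HeLa cells grown in DMEM with 10% FBS and penicillin/streptomycin. Plated at 8 × 10^3 cells/well and held 18 h at 37 °C in 5% CO2. Medium replaced with compound in complete medium at varied concentrations for 72 h at 37 °C, then MTT read.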

HeLa [23] = test: Induction of apoptosis in human HeLa cells assessed as early apoptotic cells at 2.5 uM after 24 hrs using FITC-conjugated annexin V and propidium iodide staining by flow cytometry assay (RVb = 1.5 %); format: functional
HeLa [24] = test: Induction of apoptosis in human HeLa cells assessed as increase of Bcl-2 protein expression up to 2.5 uM after 24 to 48 hrs by Western blot analysis; format: functional, cell-based; procedure, shortened: as §2
HeLa [25] = test: Induction of apoptosis in human HeLa cells assessed as necrotic cells at 2.5 uM after 24 hrs using FITC-conjugated annexin V and propidium iodide staining by flow cytometry assay (RVb = 1.9 %); format: functional
HeLa [26] = test: Induction of apoptosis in human HeLa cells assessed as loss of mitochondrial membrane potential at 0.625 to 2.5 uM using Rho123 staining by flow cytometry; format: functional, cell-based; conditions: TDE = time-dependent effect; procedure, shortened: as §1
HeLa [27] = test: Induction of apoptosis in human HeLa cells assessed as late apoptotic cells at 0.62 uM after 24 hrs using FITC-conjugated annexin V and propidium iodide staining by flow cytometry assay (RVb = 1.9 %); format: functional
HeLa [28] = test: Cell cycle arrest in human HeLa cells assessed as accumulation at G2/M phase at 1.25 uM after 24 hrs using propidium iodide staining by flow cytometry relative to control; format: functional; procedure, shortened: as §3
HeLa [29] = test: Induction of apoptosis in human HeLa cells assessed as viable cells at 5 uM after 24 hrs using FITC-conjugated annexin V and propidium iodide staining by flow cytometry assay (RVb = 94.7 %); format: functional; conditions: read-out: Activity
Jurkat [30] = test: Cell cycle arrest in human Jurkat cells assessed as accumulation at G2/M phase at 1.25 uM after 24 hrs using propidium iodide staining by flow cytometry relative to control; format: functional; procedure, shortened: as §3

## CCOc1ccc(Nc2c(C(=O)c3cc(OC)c(OC)c(OC)c3)sc3ccccc23)cc1
HeLa [1]
  Activity: Dose-dependent effect
HeLa [2]
  Activity: Dose-dependent effect
Jurkat [3]
  Activity: Dose-dependent effect
Jurkat [4]
  IC50: 300 nM
HeLa [5]
  Activity: Active
HL-60
  IC50: 500 nM
HeLa [6]
  Activity: 24.9%
HeLa [7]
  Activity: inactive
HeLa [8]
  Activity: Active
HeLa [9]
  Activity: 17.4%
HeLa [10]
  Activity: 25.4%
HeLa [11]
  viability at 1.25 µM: 63.7%
HeLa [12]
  Activity: 52%
K562
  IC50: 200 nM
HeLa [13]
  Activity: 16%
Jurkat [14]
  Activity: Active
HeLa [15]
  Activity: Dose-dependent effect
HeLa [16]
  Activity: Active
HeLa [17]
  Activity: Active
HeLa [18]
  Activity: 13.4%
HeLa [19]
  viability at 0.62 µM: 64.9%
HeLa [20]
  Activity: 7.2%
[21]
  IC50: 7200 nM
HeLa [22]
  IC50: 700 nM
HeLa [23]
  Activity: 6.4%
HeLa [24]
  Activity: Active
HeLa [25]
  Activity: 19.3%
HeLa [26]
  Activity: tde
HeLa [27]
  Activity: 14.4%
HeLa [28]
  Activity: 85%
HeLa [29]
  viability at 5 µM: 49.9%
Jurkat [30]
  Activity: 70%
